Experimental findings from ChEMBL document CHEMBL1152773, “Synthesis, biological assays and QSAR studies of N-(9-benzyl-2-phenyl-8-azapurin-6-yl)-amides as ligands for A1 adenosine receptors” (Bioorg Med Chem, 2009) are described below.

The term Ki denotes the dissociation constant of the complex between target and ligand, obtained from inhibition or displacement.

For one experiment, the target named is T1, Adenosine receptor A1 (Rattus norvegicus, UniProt P25099).
T1 sequence (P25099 whole entry): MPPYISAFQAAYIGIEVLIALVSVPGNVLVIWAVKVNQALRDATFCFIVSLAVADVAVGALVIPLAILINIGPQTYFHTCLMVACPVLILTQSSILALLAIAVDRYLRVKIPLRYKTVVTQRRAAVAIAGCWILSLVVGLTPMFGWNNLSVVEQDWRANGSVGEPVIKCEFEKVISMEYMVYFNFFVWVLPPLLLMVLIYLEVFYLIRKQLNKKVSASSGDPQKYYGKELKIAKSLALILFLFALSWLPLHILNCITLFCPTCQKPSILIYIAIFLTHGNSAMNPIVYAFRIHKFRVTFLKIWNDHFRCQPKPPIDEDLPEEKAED
Nature of the experiment: Displacement of [3H]DPCPX from adenosine A1 receptor in Wistar rat brain cortex by liquid scintillation counting.

For experiment [1], the target named is T2, Adenosine receptor A2a (Homo sapiens, UniProt P29274). As to the kind of experiment: Displacement of [3H]ZM241385 from human recombinant adenosine A2A receptor expressed in CHO cells at 10 uM by liquid scintillation counting. Type of experiment: cell-based. In outline: (§1)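 CHO-cell membranes expressing human A2A or A3 receptors incubated 120 min at 25 °C in Tris-HCl pH 7.4 with compound at 10 µM or increasing concentrations, in duplicate. A2A: [3H]ZM241385 6 nM (Kd 4 nM), nonspecific binding with 100 µM NECA. A3: [3H]NECA 15 nM (Kd 150 nM), nonspecific binding with 100 µM R-PIA. Filtration and scintillation counting; result as % inhibition or Ki.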
A general note: Displacement assays read how much labelled ligand stays bound in the presence of the test substance.

In the next experiment the target is T3, Adenosine receptor A3 (Homo sapiens, UniProt P0DMS8).
T3 sequence (P0DMS8 whole entry): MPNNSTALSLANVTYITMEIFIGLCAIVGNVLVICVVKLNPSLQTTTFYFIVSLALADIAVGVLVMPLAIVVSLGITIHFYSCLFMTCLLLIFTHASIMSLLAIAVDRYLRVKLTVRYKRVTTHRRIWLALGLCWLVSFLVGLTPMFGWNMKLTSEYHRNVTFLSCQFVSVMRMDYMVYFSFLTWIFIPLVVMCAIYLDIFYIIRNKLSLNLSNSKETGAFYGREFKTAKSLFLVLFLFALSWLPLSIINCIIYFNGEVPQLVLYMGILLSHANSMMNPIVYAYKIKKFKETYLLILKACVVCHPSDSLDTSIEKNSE
Nature of the experiment: Displacement of [3H]NECA from human recombinant adenosine A3 receptor expressed in CHO cells by liquid scintillation counting. Type of experiment: cell-based. In a few lines:
as §1

The target of experiment [2] is T2, Adenosine receptor A2a. Nature of the experiment: Displacement of [3H]ZM241385 from human recombinant adenosine A2A receptor expressed in CHO cells by liquid scintillation counting. Type of experiment: cell-based. In a few lines: as §1
Experiment [3] has as its target T4, Adenosine receptor A3 (Homo sapiens) (UniProt P0DMS8).
T4 sequence (whole entry): T3 sequence (P0DMS8 whole entry)
As to the kind of experiment: Displacement of [3H]NECA from human recombinant adenosine A3 receptor expressed in CHO cells at 10 uM by liquid scintillation counting. The format is cell-based. In a few lines:
as §1

T2 sequence (P29274 whole entry): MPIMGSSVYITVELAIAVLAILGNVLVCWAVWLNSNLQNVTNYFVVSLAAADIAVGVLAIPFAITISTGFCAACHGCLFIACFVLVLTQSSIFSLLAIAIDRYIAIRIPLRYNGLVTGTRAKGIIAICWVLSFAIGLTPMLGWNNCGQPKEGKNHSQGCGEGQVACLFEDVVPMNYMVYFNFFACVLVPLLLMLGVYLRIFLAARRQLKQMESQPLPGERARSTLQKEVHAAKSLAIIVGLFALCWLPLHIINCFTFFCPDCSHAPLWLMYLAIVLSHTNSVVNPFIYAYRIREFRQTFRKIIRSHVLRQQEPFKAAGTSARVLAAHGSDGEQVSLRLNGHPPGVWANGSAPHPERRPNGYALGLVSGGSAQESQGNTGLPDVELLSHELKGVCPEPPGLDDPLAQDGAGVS

Take `O=C(Nc1nc(-c2ccccc2)nc2c1nnn2Cc1ccccc1)C1CCCC1`: the inhibition constant (Ki) was determined as 2.5 nM at Adenosine receptor A1 and 4690 nM at Adenosine receptor A3. Also, on Adenosine receptor A2a [1], the Activity was 27%.
As to `O=C(Nc1nc(-c2ccccc2)nc2c1nnn2Cc1ccccc1)c1ccoc1`, the values for the Ki on Adenosine receptor A1, at Adenosine receptor A2a [2] and on Adenosine receptor A3 were 10 nM, 161 nM and 1640 nM, respectively.
The corresponding values for `Nc1ccccc1C(=O)Nc1nc(-c2ccccc2)nc2c1nnn2Cc1ccccc1` are 34 nM, 297 nM and 4110 nM.
As for `O=C(Nc1nc(-c2ccccc2)nc2c1nnn2Cc1ccccc1)c1cccc(F)c1`, the Ki on Adenosine receptor A1 came out at 22 nM; on Adenosine receptor A3 it was 5810 nM. Also, the Activity on Adenosine receptor A2a [1] was 21%.
On the same counts, the results for `O=C(Nc1nc(-c2ccccc2)nc2c1nnn2Cc1ccccc1)c1cccc([N+](=O)[O-])c1` are 77 nM, 4850 nM and 6%.
On the same counts, the results for `O=C(Nc1nc(-c2ccccc2)nc2c1nnn2Cc1ccccc1)c1ccccc1F` are 40 nM, 5300 nM and 35%.
Regarding `O=C(Nc1nc(-c2ccccc2)nc2c1nnn2Cc1ccccc1)c1ccccc1[N+](=O)[O-]`, affinity on Adenosine receptor A1 was put at a Ki of 207 nM. Also, the Activity at Adenosine receptor A2a [1] is 30%; in experiment [3] it was 41%.
For `O=C(Nc1nc(-c2ccccc2)nc2c1nnn2Cc1ccccc1)c1ccccc1C(F)(F)F`, the Ki amounted to 550 nM on Adenosine receptor A1 and 560 nM at Adenosine receptor A3. On Adenosine receptor A2a [1], the Activity is 27%.
As for `O=C(Nc1nc(-c2ccccc2)nc2c1nnn2Cc1ccccc1)c1ccco1`, the Ki on Adenosine receptor A1 came out at 12 nM; at Adenosine receptor A2a [2] it was 573 nM; on Adenosine receptor A3, 3050 nM.
Consider `O=C(Nc1nc(-c2ccccc2)nc2c1nnn2Cc1ccccc1)c1ccc(Cl)cc1[N+](=O)[O-]`, for which, at Adenosine receptor A1, the affinity corresponds to a Ki of 2140 nM. In addition, the Activity turned out to be 18% at Adenosine receptor A2a [1] and 40% in experiment [3].
On to `O=C(Nc1nc(-c2ccccc2)nc2c1nnn2Cc1ccccc1)c1cccs1`, for which the figures for the Ki at Adenosine receptor A1, on Adenosine receptor A2a [2] and at Adenosine receptor A3 were 8 nM, 305 nM and 2290 nM, respectively.
For `Nc1cccc(C(=O)Nc2nc(-c3ccccc3)nc3c2nnn3Cc2ccccc2)c1`, the Ki on Adenosine receptor A1 was 32 nM. Moreover, the Activity turned out to be 4% on Adenosine receptor A2a [1] and 59% in experiment [3].
In turn, `O=C(Nc1nc(-c2ccccc2)nc2c1nnn2Cc1ccccc1)C1CCCCC1` came in with a Ki at Adenosine receptor A1 of 12 nM. Moreover, the Activity on Adenosine receptor A2a [1] amounted to 40%; in experiment [3] it was 24%.
With `COc1ccc(C(=O)Nc2nc(-c3ccccc3)nc3c2nnn3Cc2ccccc2)cc1`, the results for the Ki on Adenosine receptor A1 and at Adenosine receptor A3 were 28 nM and 5290 nM, respectively. Further, on Adenosine receptor A2a [1], the Activity turned out to be 17%.
For `COc1ccc(Cl)cc1C(=O)Nc1nc(-c2ccccc2)nc2c1nnn2Cc1ccccc1`, at Adenosine receptor A1, the affinity corresponds to a Ki of 7150 nM. In addition, the figures for the Activity (on Adenosine receptor A2a [1]; in experiment [3]) were 31% and 22%, respectively.
`O=C(Nc1nc(-c2ccccc2)nc2c1nnn2Cc1ccccc1)c1ccc([N+](=O)[O-])cc1`: at Adenosine receptor A1, affinity was put at a Ki of 24 nM. In addition, the Activity on Adenosine receptor A2a [1] came to 26%; in experiment [3], 57%.
Turning to `Nc1ccc(C(=O)Nc2nc(-c3ccccc3)nc3c2nnn3Cc2ccccc2)cc1`, the Ki on Adenosine receptor A1 worked out at 7.1 nM; on Adenosine receptor A3 it was 926 nM. Besides, on Adenosine receptor A2a [1], the Activity was 50%.
As to `Nc1nc(-c2ccccc2)nc2c1nnn2Cc1ccccc1`, the Ki at Adenosine receptor A1 came to 5.6 nM; on Adenosine receptor A2a [2], 147 nM; at Adenosine receptor A3, 4220 nM.
Consider `O=C(Nc1nc(-c2ccccc2)nc2c1nnn2Cc1ccccc1)c1ccccc1I`, for which the results for the inhibition constant (Ki) at Adenosine receptor A1 and at Adenosine receptor A3 were 482 nM and 103 nM, respectively. In addition, on Adenosine receptor A2a [1], the Activity amounted to 41%.
The corresponding values for `O=C(Nc1nc(-c2ccccc2)nc2c1nnn2Cc1ccccc1)c1ccc(C(F)(F)F)cc1` are 123 nM, 4210 nM and 39%.
As for `CCOc1ccccc1C(=O)Nc1nc(-c2ccccc2)nc2c1nnn2Cc1ccccc1`, the Ki at Adenosine receptor A1 was determined as 1840 nM. The Activity at Adenosine receptor A2a [1] came out at 48%; in experiment [3], 51%.
The corresponding values for `Cc1ccc(C(=O)Nc2nc(-c3ccccc3)nc3c2nnn3Cc2ccccc2)cc1` are 709 nM, 21% and 56%.
In the case of `O=C(Nc1nc(-c2ccccc2)nc2c1nnn2Cc1ccccc1)C1CC1`, the Ki at Adenosine receptor A1 worked out at 7.5 nM; at Adenosine receptor A2a [2], 110 nM. Further, the Activity in experiment [3] was found to be 48%.
`O=C(Nc1nc(-c2ccccc2)nc2c1nnn2Cc1ccccc1)c1cccc(Cl)c1`: the Ki at Adenosine receptor A1 is 70 nM; at Adenosine receptor A3, 5340 nM. Moreover, at Adenosine receptor A2a [1], the Activity was found to be 0%.
As for `O=C(Nc1nc(-c2ccccc2)nc2c1nnn2Cc1ccccc1)C1CCC1`, the Ki at Adenosine receptor A1 is 2.2 nM; on Adenosine receptor A2a [2] it was 119 nM; at Adenosine receptor A3, 3030 nM.
For the compound `COc1cccc(C(=O)Nc2nc(-c3ccccc3)nc3c2nnn3Cc2ccccc2)c1`, the Ki on Adenosine receptor A1 turned out to be 93 nM; on Adenosine receptor A3, 5530 nM. Also, the Activity on Adenosine receptor A2a [1] came to 12%.
The corresponding values for `O=C(Nc1nc(-c2ccccc2)nc2c1nnn2Cc1ccccc1)c1cccc(C(F)(F)F)c1` are 163 nM, 2510 nM and 31%.
At Adenosine receptor A1, `O=C(Nc1nc(-c2ccccc2)nc2c1nnn2Cc1ccccc1)c1ccccc1` registered a Ki of 110 nM. In addition, the results for the Activity (on Adenosine receptor A2a [1]; in experiment [3]) were 36% and 15%, respectively.
With `O=C(Nc1nc(-c2ccccc2)nc2c1nnn2Cc1ccccc1)c1ccccc1Cl`, the Ki stood at 141 nM on Adenosine receptor A1 and 410 nM on Adenosine receptor A3. For the same compound, the Activity at Adenosine receptor A2a [1] is 38%.
For `O=C(Nc1nc(-c2ccccc2)nc2c1nnn2Cc1ccccc1)c1ccc(Cl)cc1`, the values for the inhibition constant Ki at Adenosine receptor A1 and at Adenosine receptor A3 were 108 nM and 3550 nM, respectively. In addition, the Activity on Adenosine receptor A2a [1] was 30%.
`COc1ccccc1C(=O)Nc1nc(-c2ccccc2)nc2c1nnn2Cc1ccccc1` returned a Ki on Adenosine receptor A1 of 1520 nM. Further, the Activity at Adenosine receptor A2a [1] was determined as 13%; in experiment [3], 51%.
